Experimental data published in paper PMC3268354 (Bioorganic & Medicinal Chemistry Letters, 2012).

These compounds were tested on cPLA2α (assay: reported cPLA2α inhibition of training and test set compounds). Settings: assigned from reported activity of training set compounds.
Format: biochemical

Compound	Class (activity class assigned for HipHop refine model)
O=C(COc1ccc(C(=O)O)cc1)COc1ccc(C(=O)NCCCCc2ccccc2)cc1 [Compound 16]	Inactive
CN(CCc1ccccc1)C(=O)CSc1ccc(OCC(=O)COc2ccc(C(=O)O)cc2)cc1 [Compound 17]	Inactive
CCCCCCCCCCCCCCC(=O)C(=O)NCCCC(=O)O [Compound 1]	Active
CCCCCCCCCCOc1ccc(OCC(=O)COc2ccc(C(=O)O)cc2)cc1 [Compound 7]	Highly active
Cn1ccnc1SCCCCOc1ccc(OCC(=O)COc2ccc(C(=O)O)cc2)cc1 [Compound 18]	Inactive
O=C(COc1ccc(SCCCCSc2nccs2)cc1)COc1ccc(C(=O)O)cc1 [Compound 14]	Active
O=C(COc1ccc(SCCCCCc2ccccc2)cc1)COc1ccc(C(=O)O)cc1 [Compound 6]	Highly active

These compounds were tested on cPLA2α-mediated AA release in human monocytes (assay: cPLA2α-mediated AA release in Ca2+-ionophore A23187-stimulated human monocytes). Settings: human monocytes stimulated with A23187.
Format: cell-based
Procedure, shortened: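 Human monocytes were stimulated with Ca2+-ionophore A23187 in the presence of test compound, and arachidonic acid release was measured. Inhibition is expressed as IC50. A reference cPLA2α inhibitor was run as an assay control.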

Compound	inhibition of AA release
N-{(2S,4R)-4-(biphenyl-2-ylmethyl-isobutyl-amino)-1-[2-(2,4-difluorobenzoyl)-benzoyl]-pyrrolidin-2-ylmethyl}-3-[4-(2,4-dioxothiazolidin-5-ylidenemethyl)-phenyl]acrylamide [Compound 43]	inhibited AA release as expected
